Assay results taken from ChEMBL document CHEMBL1141221, “Diketo acid pharmacophore. 2. Discovery of structurally diverse inhibitors of HIV-1 integrase” (J Med Chem, 2005).

How the values were obtained:
CEM-SS = assay: Cytotoxicity against human T cell line CEM-SS; assay type: functional
Outline: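 Uninfected CEM-SS cells were exposed to serial compound dilutions on the same plate as the antiviral test, at 37 °C with 5% CO2 for 6 days. Viability was measured by XTT (0.2 mg/mL, 4 h) absorbance at 450 nm.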

[1] = target: T1, Human immunodeficiency virus type 1 integrase (Human immunodeficiency virus 1, UniProt Q7ZJM1); assay: Inhibition of 3'-processing catalytic activity HIV1 integrase
Outline: (§1)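 Wild-type HIV-1 IN (200 nM final) preincubated with inhibitor for 30 min at 30 °C. Buffer: 25 mM MOPS pH 7.2, 7.5 mM MnCl2, 50 mM NaCl, 10% DMSO, BSA and reducing agents. Reactions were quenched with formamide dye. IC50 was taken from log concentration versus percent inhibition.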

[2] = target: T1, Human immunodeficiency virus type 1 integrase; assay: Inhibition of strand transfer catalytic activity HIV1 integrase; outline: as §1
[3] = test system: Human immunodeficiency virus 1; assay: Antiviral activity in human T cell line CEM-SS infected with HIV1; assay type: functional, organism-based
Outline: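 CEM-SS cells at 5×10^3/well were infected with HIV-1 RF (MOI 0.3), and serial compound dilutions were added immediately. Cells were kept at 37 °C with 5% CO2 for 6 days. Viability was read by XTT (0.2 mg/mL, 4 h) absorbance at 450 nm.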

T1 sequence (Q7ZJM1 whole entry): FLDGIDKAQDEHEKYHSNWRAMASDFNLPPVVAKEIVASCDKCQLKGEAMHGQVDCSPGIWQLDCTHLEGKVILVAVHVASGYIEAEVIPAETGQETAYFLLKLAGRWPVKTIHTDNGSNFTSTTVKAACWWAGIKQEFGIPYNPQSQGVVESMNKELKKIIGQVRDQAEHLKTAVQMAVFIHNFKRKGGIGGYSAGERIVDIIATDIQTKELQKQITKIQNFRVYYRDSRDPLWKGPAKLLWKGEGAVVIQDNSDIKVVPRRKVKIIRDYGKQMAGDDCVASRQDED

Compound | CC50 (CEM-SS) | IC50 [1] [µM] | IC50 [2] [µM] | EC50 ([3]; t cell line) | EC50 ([3]; Human immunodeficiency virus 1, T-cell, read-out: EC50) [µM]
COc1ccc(CCNC(=O)CC(=O)N/N=C/c2ccco2)cc1OC | Toxic | > 100 | 90 | – | –
Cc1[nH]n(-c2ccccc2)c(=O)c1C(c1ccc(O)c(O)c1)c1c(C)n(C)n(-c2ccccc2)c1=O (configuration not stated) | Toxic | 89 | 31 | – | –
O=C(/N=N/c1c(O)[nH]c2ccc(F)cc12)/C(=C/C=C/c1ccccc1)NC(=O)c1ccccc1 | Toxic | 60 | 38 | – | –
O=C(c1ccccc1)c1cc(Br)ccc1NC(=O)c1nc[nH]c1C(=O)O | – | 16 | 17 | – | –
O=C(O)c1cc(NC(=O)c2cccc3ccccc23)c(C(=O)O)cc1NC(=O)c1cccc2ccccc12 | – | 28 | 21 | – | –
O=C(/C=C/c1ccc(-c2ccccc2[N+](=O)[O-])o1)Nc1ccc(O)c(-c2nc3ccccc3o2)c1 | – | 23 | 63 | – | –
COc1ccc(N(CC(=O)N/N=C/c2c(O)ccc3ccccc23)S(C)(=O)=O)cc1Cl | – | 95 | 59 | – | –
O=C(N/N=C/c1ccc(/C=N/NC(=O)c2cc(O)cc(O)c2)cc1)c1cc(O)cc(O)c1 | – | 76 | 56 | – | –
CC(=O)c1cc(C(=O)CC(=O)Nc2ccc([N+](=O)[O-])cc2)sc1Nc1ccccc1 | – | 80 | 28 | – | –
O=C(CSc1nc(O)cc(CSc2ccc(Cl)cc2)n1)Nc1ccc(Cl)cc1Cl | Toxic | – | – | – | –
O=C(O)C(Cc1c[nH]c2ccccc12)NS(=O)(=O)c1ccccc1[N+](=O)[O-] (configuration not stated) | – | 88 | 56 | – | –
COC(=O)c1ccc(C(=O)OC)c(NC(=O)c2ccc(C)c([N+](=O)[O-])c2)c1 | – | 92 | > 100 | – | –
COc1ccc(C(=O)Nc2ccc(O)c(-c3nc4ccccc4o3)c2)cc1[N+](=O)[O-] | – | 6 | 7 | – | –
CC(C)Cn1c(=O)c(C(=O)Nc2ccccc2S(N)(=O)=O)c(O)c2ccccc21 | – | 40 | 16 | Not Active | –
Cc1ccc(C(=O)N/C(=C/c2ccc(-c3ccc(Cl)cc3Cl)o2)C(=O)NCCCO)cc1 | – | > 1000 | 85 | – | –
O=C(N/N=C/c1cc(Br)ccc1O)/C(=C/C=C/c1ccccc1)NC(=O)c1ccccc1 | Toxic | 90 | 23 | – | –
O=C(/C=C/c1ccco1)NC(=S)Nc1ccccc1O | Toxic | 57 | 28 | – | –
O=C(/C=C(\O)c1ccc(Cl)cc1)C(=O)/N=N/c1c(O)[nH]c2ccc(Br)cc12 | Toxic | 42 | 28 | – | –

Compound | CC50 (CEM-SS) | IC50 [1] [µM] | IC50 [2] [µM] | EC50 ([3]; t cell line) | EC50 ([3]; Human immunodeficiency virus 1, T-cell, read-out: EC50) [µM]
O=C(Nc1ccc(O)c(-c2nc3cc(Cl)ccc3o2)c1)c1cccnc1 | – | 61 | 10 | Not Active | –
Cc1ccc(S(=O)(=O)Nc2ccccc2/N=C/c2sc3ccccc3c2O)cc1 | – | 88 | 68 | – | –
O=C(Cc1ccccc1)Nc1cc(C(=O)O)c(NC(=O)Cc2ccccc2)cc1C(=O)O | > 400 µM | 9 | 7 | – | 104
Cc1ccc(C(=O)C2=C(O)C(=O)N(CCCc3c[nH]cn3)C2c2ccc(Cl)cc2)cc1 (configuration not stated) | – | 93 | 67 | – | –
O=C(/C=C/c1ccc(Cl)cc1)Nc1ccc(NC(=O)c2ccco2)cc1 | – | 90 | 91 | – | –
O=C(CC1Sc2ccccc2NC1=O)Nc1cccc(C(=O)O)c1 (configuration not stated) | – | 79 | 71 | – | –
COc1cc(/C=N/NC2=NC(=O)C(CC(=O)Nc3ccc(Cl)c(Cl)c3)S2)ccc1O (configuration not stated) | Toxic | 89 | 38 | – | –
CC(=O)c1cc(C(=O)CC(=O)Nc2ccccc2)sc1Nc1ccccc1 | – | > 100 | > 100 | – | –
O=C(Nc1ccc(O)c(-c2nc3ccccc3o2)c1)c1cccc2ccccc12 | – | 14 | 6 | – | –
O=C(CSc1nc2ccccc2n1Cc1ccccc1)N/N=C/c1cc(Br)ccc1O | Toxic | 60 | 51 | – | –
CCOC(=O)c1c(-c2ccccc2)csc1NC(NC(=O)c1ccco1)C(=O)c1ccc(C)cc1 (configuration not stated) | – | > 100 | 79 | – | –
CCOC(=O)CCc1cc(C(=O)OCC)c(CCC(=O)OCC)cc1C(=O)OCC | – | > 100 | 94 | – | –
COc1ccc2oc(=O)c(-c3csc(N/N=C/c4ccccc4O)n3)cc2c1 | – | 30 | 10 | Not Active | –
CC(=O)c1cc(C(=O)CC(=O)Nc2cccc([N+](=O)[O-])c2)sc1Nc1ccccc1 | – | 97 | 29 | – | –
O=C(CSc1nc(CSc2ccc(Cl)cc2)cc(=O)[nH]1)Nc1ccc(Cl)cc1Cl | – | 34 | 24 | – | –
CCSc1nnc(N2C(=O)c3ccc(C(=O)c4ccc(C(=O)O)cc4)cc3C2=O)s1 | – | 98 | 65 | – | –
Oc1ccccc1/C=N/CC(O)C/N=C/c1ccccc1O | – | 97 | 61 | – | –
